A selection: hits, their analogues and other compounds. The true share with any hit is near 0.27%.
ERAP1 inh: inhibitors of human ERAP1 aminopeptidase | Q9NZ08 | recombinant ERAP1, Leu-AMC fluorescence, 60 min | actives 0.15% (n = 340,000) | inhibition, % at 10.7 µM;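 active = mean replicate inhibition of at least 30%, or all replicates individually reaching that 30% level; inactive = mean below 30% and not every replicate reaching it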
XiGFP reactiv: activators of X-chromosome reactivation in mouse fibroblasts; XiGFP mouse fibroblasts, % GFP-positive cells imaging, 3 d; cells co-treated with 5-aza-dC sensitizer; scaled so ellipticine positive control = 100%; activation, % at 7.58 µM; actives 0.055% (n = 360,000); AID 743238;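 active = mean normalized replicate activation at least 10% and every replicate at or above 10%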
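System: 68-5-11 XiGFP fibroblast line | Buffer or medium: DMEM containing 5-aza-dC | Compound: Single point | Times: Compounds 3 days, fix/stain 15 min at room temperature | Benchmarks: Positive control ellipticine, 6 µM final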
PvdQ inh: P. aeruginosa PvdQ acylase inhibition; purified PvdQ acylase, fluorescence plate reader; inhibition, % at 10 µM; actives 0.063% (n = 340,000); in the data active = inhibition above about 30%, passing the limit was not always enough
CaV13 ICDI inh: Disruptors of the CACNA1D IQ motif to Ca2+-dependent inactivation inhibitor domain association, primary screening, Förster resonance energy transfer in intact living …; HEK cells, CFP/YFP FRET ICDI-IQ, plate reader, 10 min; percent FRET-ratio fall versus neutral wells; inhibition, % at 12.3 µM; actives 0.098% (n = 340,000); AID 743397;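 active = mean replicate inhibition of at least 30% and at least 1% of replicates passing that level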
Hits are given with their value; n = inactive; x = no result shown; + = active, no number.

SMILES	ERAP1 inh	XiGFP reactiv	PvdQ inh	CaV13 ICDI inh
Cc1ccsc1C1Nc2ccccc2-c2nc3ccccc3n21 (stereo not given)	n	30.2	n	n
COCCCn1c(=N)c(C(=O)NC2CCCCC2)cc2c(=O)n3ccccc3nc21	x	x	n	43
C[C@@H]1CN([C@H](C)CO)C(=O)c2cc(-c3cccnc3)cnc2O[C@@H]1CN(C)C(=O)C1CCCCC1	x	n	x	x
CCN1CCc2c(sc(NC(=O)c3ccc(C(=O)c4ccccc4)cc3)c2C(N)=O)C1	n	n	n	n
CCNc1nc2nc3ccc(C)cn3c(=O)c2cc1C(=O)NCC1CCCO1 (stereo not given)	n	n	n	+
CCN1CCCC1CNS(=O)(=O)c1ccc(F)c(Cl)c1 (stereo not given)	n	n	n	n
COC(=O)C1=C(C)N(Cc2ccccc2)C(=NCc2ccccc2)N[C@H]1c1ccccc1	n	n	n	n
COc1ccc2c3c(n(C)c2c1)[C@H](CO)N(C(=O)c1cnccn1)CC31CCN(C(=O)c2cnccn2)CC1	n	n	x	x
CC(C)NC(=O)N1C[C@@H]2C(c3ccccc3)[C@H](C1)N2CC(F)(F)F (stereo not given in full)	x	n	x	x
CC(C)NC(=O)N(C)C[C@H]1Oc2c(NC(=O)Cn3cnnn3)cccc2C(=O)N([C@H](C)CO)C[C@@H]1C	x	n	x	x
Cc1ccc2nc3nc(NCC4CCCO4)c(C(=O)NC4CCCC4)cc3c(=O)n2c1 (stereo not given)	x	n	n	n
CCN1CCc2c(sc(NC(=O)Cc3ccccc3)c2C(N)=O)C1	n	n	n	n
CC(=NNc1ccc2ccccc2n1)c1ccccn1	n	33	x	n
C#CCOc1ccc(C2C(C#N)=C(N)Oc3cc(O)ccc32)cc1 (stereo not given)	n	n	n	+
O=C(COC(=O)CCc1c[nH]c2ccccc12)NCc1ccccc1	n	n	n	n
O=C(O)c1ccccc1NS(=O)(=O)c1cccc(C(F)(F)F)c1	x	x	n	n
CC(C)[C@@H]1CC=CC[C@@H](C)Oc2ccccc2C(=O)N(C)[C@H](C)C(=O)N1 (mixture of isomers)	x	n	x	x
CC1(C)CC(=O)C(C=Nc2cccnc2/N=C/C2=C(O)CC(C)(C)CC2=O)=C(O)C1	n	n	n	129
CCN(CC)CCCN=C1N[C@@H](c2cccc(C(F)(F)F)c2)C(C(=O)OC)=C(C)N1CC	61	n	n	n
O=S(c1ccccc1O)S(=O)c1ccccc1O (stereo not given)	99.4	n	n	n
CCOC(=O)c1ccc(N2Cc3ccccc3C2=N)cc1	x	x	58	n
CC(=O)NCCc1nc(-c2ccc(Cl)cc2)no1	n	n	n	n
O=C(O)c1ccccc1C(=O)Nc1n[nH]c(=S)s1	79	x	n	n
CCN1C(=O)N[C@@H](c2cccc(C(F)(F)F)c2)C(C(=O)OC)=C1C	x	n	n	n
C[C@@H]1CN([C@H](C)CO)C(=O)Cc2cc(NC(=O)CCCCCC(=O)Nc3ccccc3N)ccc2O[C@H]1CN(C)S(=O)(=O)c1ccccc1	n	n	x	x
SMILES	ERAP1 inh	XiGFP reactiv	PvdQ inh	CaV13 ICDI inh
Cc1ccc(S(=O)(=O)N2CCN(C(=O)COC(=O)c3ccccc3Cl)CC2)c(C)c1	n	n	n	n
CCC(=O)Nc1sc2c(c1C(N)=O)CCN(Cc1ccccc1)C2	n	n	n	48.4
N=c1c(C(=O)NC2CCCCC2)cc2c(=O)n3ccccc3nc2n1CC1CCCO1 (stereo not given)	103	n	n	n
Cc1ccc(S(=O)c2snnc2C)cc1 (stereo not given)	n	n	n	n
COc1ccc(/C=C/C(=O)c2ccc(O)cc2)cc1	n	x	n	x
COCCN(C(=O)COC(=O)CNC(=O)c1cccs1)c1c(N)n(Cc2ccccc2)c(=O)[nH]c1=O	35.3	n	n	n
O=C(O)c1ccccc1NS(=O)(=O)c1cccc(-n2sc3ccccc3c2=O)c1	99	n	n	n
CCOc1ccc(S(=O)(=O)Nc2ccc(C(=O)N(CC)CC(=O)NCc3cccs3)cc2)cc1	n	n	x	55
COc1ccc(S(=O)(=O)N(C)C[C@@H]2OCCCC[C@@H](C)Oc3ccc(NS(=O)(=O)c4ccc(F)cc4)cc3C(=O)N([C@@H](C)CO)C[C@H]2C)cc1	n	n	x	x
N=c1c(C(=O)NCc2ccco2)cc2c(=O)n3ccccc3nc2n1Cc1ccc(Cl)cc1	x	x	n	n
O=C(O)C[C@@H]1C[C@H]2c3cc(NC(=O)CC4CC4)ccc3O[C@H]2[C@@H](CO)O1	n	n	x	x
CCn1cnc2c1c(=O)n(CC(=O)NCC(F)(F)F)c(=O)n2Cc1ccccc1	58	n	n	n
CCNC(=O)C[C@@H]1CC[C@@H]2[C@@H](COc3ccc(NC(=O)c4cccc(OC)c4)cc3C(=O)N2C)O1	n	n	x	x
